These results are taken from ChEMBL document CHEMBL1144418, “Structure-activity relationships of fluorinated lysophosphatidic acid analogues” (J Med Chem, 2005).

The test has as its target T1, Lysophosphatidic acid receptor 3 (Homo sapiens, UniProt Q9UBY5).
T1 sequence (Q9UBY5 whole entry): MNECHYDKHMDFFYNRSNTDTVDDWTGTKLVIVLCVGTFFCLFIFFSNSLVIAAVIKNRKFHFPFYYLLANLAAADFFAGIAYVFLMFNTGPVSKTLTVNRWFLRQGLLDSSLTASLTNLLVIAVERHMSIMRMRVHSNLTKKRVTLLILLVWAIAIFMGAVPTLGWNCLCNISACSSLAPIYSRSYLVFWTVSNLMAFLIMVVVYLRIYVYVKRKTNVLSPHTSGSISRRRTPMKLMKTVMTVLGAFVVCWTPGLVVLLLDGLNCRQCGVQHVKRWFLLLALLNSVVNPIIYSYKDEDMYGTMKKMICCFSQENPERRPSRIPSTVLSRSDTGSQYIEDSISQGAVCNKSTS
Put plainly: Agonistic activity as increased intracellular calcium level by human LPA3 receptor expressed in Sf9 cells. Format: functional. The essentials:
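Sf9 insect cells infected with baculovirus encoding human LPA3, harvested 48 h post-infection, washed in MES-buffered saline (pH 6.2, 0.1% fatty acid-free BSA, 10 mM CaCl2), loaded with Fura-2 AM 45 min, resuspended at 10^6 cells/mL; ligand-evoked fluorescence at 27 °C in quartz cuvettes, excitation 340/380 nm, emission 500 nm, recorded before and after ligand addition; EC50 from concentration-response.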
On to `CCCCCCCCCCCCCCCC(=O)OC[C@H](O)CC(F)P(=O)(O)O` (stereo partly drawn), for which the EC50 – broadly, the concentration at which the effect is half-maximal – is over 10000 nM.
On to `CCCCCCCC/C=C/CCCCCCCC(=O)O[C@H](COC)COP(O)(O)=S`, for which the EC50 was about 5000 nM.
In the case of `CCCCCCCCCCCCCCCC(=O)OC[C@H](F)COP(=O)(O)O`, the EC50 is over 10000 nM.
Consider `CCCCCCCC/C=C/CCCCCCCC(=O)OC(CF)COP(=O)(O)O` (single isomer, unassigned; form 2), for which the EC50 was about 200 nM.
Take `CCCCCCCC/C=C/CCCCCCCC(=O)OC[C@H](F)COP(=O)(O)O`: the EC50 is about 1000 nM.
To `CCCCCCCC/C=C/CCCCCCCC(=O)OC(CF)COP(=O)(O)O` (single isomer, unassigned; form 1) belongs about 10 nM; to `CCCCCCCCCCCCCCCC(=O)OC[C@H](CC(F)P(=O)(O)O)OC` (stereo partly drawn), over 10000 nM; to `CCCCCCCCCCCCCCCC(=O)O[C@H](COP(=O)(O)O)CC(F)F`, over 10000 nM.
`CCCCCCCCCCCCCCCC(=O)OC(CF)COP(=O)(O)O` (single isomer, unassigned): the EC50 was about 3000 nM.
Consider `CCCCCCCC/C=C/CCCCCCCC(=O)OC[C@H](O)CC(F)(F)P(=O)(O)O`, for which the EC50 was about 1000 nM.
As for `CCCCCCCC/C=C/CCCCCCCC(=O)OC[C@H](CC(F)P(=O)(O)O)OC` (stereo partly drawn), the EC50 was determined as 20 nM.
The value for `CCCCCCCCCCCCCCCC(=O)O[C@H](COP(=O)(O)O)C(F)F` was over 10000 nM.
To `CCCCCCCC/C=C/CCCCCCCC(=O)O[C@H](COP(=O)(O)O)CC(F)F` belongs over 10000 nM; to `CCCCCCCC/C=C/CCCCCCCC(=O)OC[C@@H](O)CC(F)P(=O)(O)O` (stereo partly drawn), 0.5 nM.
For `CCCCCCCC/C=C/CCCCCCCC(=O)OC[C@H](O)CC(F)P(=O)(O)O` (stereo partly drawn), the half-maximal effective concentration (EC50) turned out to be 500 nM.
Regarding `CCCCCCCCCCCCCCCC(=O)OCC(O)COP(=O)(O)O` (stereo not drawn) [PALMITOYL], the EC50 was over 10000 nM.
For the compound `CCCCCCCC/C=C/CCCCCCCC(=O)OC[C@@H](O)CC(F)(F)P(=O)(O)O`, the EC50 came to 500 nM.
For `CCCCCCCC/C=C/CCCCCCCC(=O)O[C@H](COP(=O)(O)O)C(F)F`, the EC50 was over 10000 nM.
On to `CCCCCCCCCCCCCCCC(=O)O[C@H](COC)CC(F)P(=O)(O)O` (stereo partly drawn), for which the EC50 was about 10000 nM.
`CCCCCCCCCCCCCCCC(=O)OC[C@@H](O)CC(F)P(=O)(O)O` (stereo partly drawn): the EC50 is 20 nM.
To `CCCCCCCC/C=C/CCCCCCCC(=O)O[C@H](COC)CC(F)P(=O)(O)O` (stereo partly drawn) belongs 5 nM.
Regarding `CCCCCCCCCCCCCCCC(=O)OC[C@@H](F)COP(=O)(O)O`, the EC50 is over 10000 nM.
The value for `CCCCCCCC/C=C/CCCCCCCC(=O)OC[C@@H](F)COP(=O)(O)O` was over 10000 nM.
